Active and inactive are the calls of the source. The calls are words filed in the database; no cut-off is given here.
Assays:
[1] = tested on: Oryctolagus cuniculus; test: Cardioprotective effect in New Zealand rabbit ischemia/reperfusion-induced left anterior descending coronary artery ligation myocardial infarction model assessed as ratio of area at risk to infarct area at 10 mg/kg, iv administered as bolus dose 5 min prior to reperfusion (reference value: 57.3%); format: functional, Myocardium
[2] = organism: Mus musculus; test: Inhibition of Cacl2-induced mPTP opening in C57/bl6 mouse liver mitochondria assessed as reduction in mitochondrial swelling at 1 uM by spectrophotometry
Summary of the method: (§1)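 Male C57/bl6 liver mitochondria at 0.5 mg/mL final in KCl/MOPS/phosphate buffer with glutamate/malate, pH 7.4; compound at 1 μM added before the mitochondria. Swelling followed as the fall in A540, read every 9 s for 10 min. Inducers: CaCl2 150 μM, FCCP 50 nM, menadione 100 μM, diamide 300 μM.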

[3] = organism: Mus musculus; test: Inhibition of menadione-induced mPTP opening in C57/bl6 mouse liver mitochondria assessed as reduction in mitochondrial swelling at 1 uM by spectrophotometry; summary of the method: as §1
[4] = organism: Mus musculus; test: Inhibition of FCCP-induced mPTP opening in C57/bl6 mouse liver mitochondria assessed as reduction in mitochondrial swelling at 1 uM by spectrophotometry; summary of the method: as §1
[5] = organism: Mus musculus; test: Inhibition of diamide-induced mPTP opening in C57/bl6 mouse liver mitochondria assessed as reduction in mitochondrial swelling at 1 uM by spectrophotometry; summary of the method: as §1
[6] = target: Sodium-dependent noradrenaline transporter (Homo sapiens) (UniProt P23975); test: Displacement of antagonist radioligand from human NET at 10 uM
Summary of the method: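 Single 10 μM concentration tested in a receptor/enzyme diversity panel, read as displacement of a target-specific radioligand.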

[7] = tested on: Rattus norvegicus; test: Toxicity in WI(Glx/BRL/Han)IGS rat assessed as systolic blood pressure at 30 mg/kg, iv; format: organism-based, Artery; parameters: dose 30 mg/kg, route intravenous; conditions: in vivo
Summary of the method: (§2)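 Conscious female rats implanted with telemetry, given a single iv dose up to 30 mg/kg. Heart rate, systolic, diastolic and mean blood pressure, and body temperature recorded from at least 1 h before to about 24 h after dosing.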

[8] = Half life in New Zealand rabbit myocardial infarction model plasma at 5 mg/kg, iv administered as bolus dose by LC/MS analysis; format: ADME, organism-based, Oryctolagus cuniculus; parameters: dose 5 mg/kg, route intravenous
Summary of the method: (§3)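 Satellite rabbits (n = 5) given the same 5 mg/kg iv bolus. Jugular blood taken into K2EDTA predose and at 5, 15, 30, 60 and 240 min post reperfusion. Plasma precipitated with ACN/H3PO4 and analysed by UPLC-MS/MS, ESI(+), MRM mode. Eight-point calibration 2.5–1000 ng/mL, LLOQ 2.5 ng/mL. Half-life by noncompartmental analysis.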

[9] = tested on: Rattus norvegicus; test: Toxicity in WI(Glx/BRL/Han)IGS rat assessed as heart rate at 30 mg/kg, iv; format: organism-based; parameters: dose 30 mg/kg, route intravenous; conditions: in vivo; summary of the method: as §2
[10] = tested on: Mus musculus; test: Increase in calcium retention capacity in C57/bl6 mouse heart mitochondria at 15 mg/kg, iv measured after 5 mins by fluorimetry (reference value: 69.8 uM); format: functional
Summary of the method: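 Mice dosed 15 mg/kg iv in the tail vein. Hearts taken 5 min later and mitochondria isolated in sucrose/Tris/EGTA/0.1% BSA buffer. CRC measured with Calcium Green 5N under CaCl2 pulses added every minute at 25 °C until mPTP opening. Value is absolute calcium retained; vehicle DMSO, n = 16 vehicle, n = 6 treated.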

[11] = Plasma concentration in New Zealand rabbit myocardial infarction model at 5 mg/kg, iv administered as bolus dose after 240 mins by LC/MS analysis; format: ADME, organism-based, Oryctolagus cuniculus; parameters: dose 5 mg/kg, route intravenous; summary of the method: as §3
[12] = tested on: Oryctolagus cuniculus; test: Cardioprotective effect in New Zealand rabbit ischemia/reperfusion-induced left anterior descending coronary artery ligation myocardial infarction model assessed as ratio of area at risk to infarct area at 5 mg/kg, iv administered as bolus dose 5 min prior to reperfusion (reference value: 57.3%); format: functional, Myocardium
[13] = Plasma concentration in New Zealand rabbit myocardial infarction model at 5 mg/kg, iv administered as bolus dose after 5 mins by LC/MS analysis; format: ADME, organism-based, Oryctolagus cuniculus; parameters: dose 5 mg/kg, route intravenous; summary of the method: as §3
[14] = tested on: Rattus norvegicus; test: Toxicity in WI(Glx/BRL/Han)IGS rat assessed as diastolic blood pressure at 30 mg/kg, iv; format: organism-based, Artery; parameters: dose 30 mg/kg, route intravenous; conditions: in vivo; summary of the method: as §2
[15] = target: Voltage-gated inwardly rectifying potassium channel KCNH2 (Homo sapiens, UniProt Q12809); test: Displacement of [3H]-astemizole from human hERG expressed in HEK293 cells at 30 uM by liquid scintillation counting; format: cell-based; conditions: hek293, 30 µM
[16] = tested on: Rattus norvegicus; test: Toxicity in WI(Glx/BRL/Han)IGS rat assessed as body temperature at 30 mg/kg, iv; format: organism-based; parameters: dose 30 mg/kg, route intravenous; conditions: in vivo; summary of the method: as §2
[17] = organism: Mus musculus; test: Inhibition of calcium-induced mPTP opening in C57/bl6 mouse liver mitochondria assessed as increase in calcium retention capacity in presence of cyclosporine A by fluorimetry
Summary of the method: (§4)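 Male C57/bl6 liver mitochondria (0.5 mg/mL) in KCl/MOPS buffer with glutamate/malate, pH 7.4, containing 1 μM Calcium Green 5N. Compound added just before the start. CaCl2 pulses added every minute at 25 °C; extramitochondrial fluorescence (ex 505/em 535 nm) followed until mPTP opening. Dose series 0.1–5.0 μM, or given in combination with CsA; mean of three experiments.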

[18] = organism: Mus musculus; test: Inhibition of calcium-induced mPTP opening in C57/bl6 mouse heart mitochondria assessed as increase in calcium retention capacity at 5 uM after 2 mins by fluorimetry (reference value: 80 uM)
Summary of the method: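 Excised mouse hearts on a Langendorff apparatus, perfused 2 min with Krebs-type buffer, then 2 min with 5 μM compound in 0.1% DMSO or 0.1% DMSO alone. Hearts iced, mitochondria isolated, CRC measured with Calcium Green 5N and repeated CaCl2 pulses at 25 °C. Value is absolute calcium retained; n = 6 per group.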

[19] = organism: Mus musculus; test: Inhibition of calcium-induced mPTP opening in C57/bl6 mouse liver mitochondria assessed as increase in calcium retention capacity at 0.1 to 5 uM by fluorimetry; summary of the method: as §4

Chain of Voltage-gated inwardly rectifying potassium channel KCNH2 (Q12809 whole entry): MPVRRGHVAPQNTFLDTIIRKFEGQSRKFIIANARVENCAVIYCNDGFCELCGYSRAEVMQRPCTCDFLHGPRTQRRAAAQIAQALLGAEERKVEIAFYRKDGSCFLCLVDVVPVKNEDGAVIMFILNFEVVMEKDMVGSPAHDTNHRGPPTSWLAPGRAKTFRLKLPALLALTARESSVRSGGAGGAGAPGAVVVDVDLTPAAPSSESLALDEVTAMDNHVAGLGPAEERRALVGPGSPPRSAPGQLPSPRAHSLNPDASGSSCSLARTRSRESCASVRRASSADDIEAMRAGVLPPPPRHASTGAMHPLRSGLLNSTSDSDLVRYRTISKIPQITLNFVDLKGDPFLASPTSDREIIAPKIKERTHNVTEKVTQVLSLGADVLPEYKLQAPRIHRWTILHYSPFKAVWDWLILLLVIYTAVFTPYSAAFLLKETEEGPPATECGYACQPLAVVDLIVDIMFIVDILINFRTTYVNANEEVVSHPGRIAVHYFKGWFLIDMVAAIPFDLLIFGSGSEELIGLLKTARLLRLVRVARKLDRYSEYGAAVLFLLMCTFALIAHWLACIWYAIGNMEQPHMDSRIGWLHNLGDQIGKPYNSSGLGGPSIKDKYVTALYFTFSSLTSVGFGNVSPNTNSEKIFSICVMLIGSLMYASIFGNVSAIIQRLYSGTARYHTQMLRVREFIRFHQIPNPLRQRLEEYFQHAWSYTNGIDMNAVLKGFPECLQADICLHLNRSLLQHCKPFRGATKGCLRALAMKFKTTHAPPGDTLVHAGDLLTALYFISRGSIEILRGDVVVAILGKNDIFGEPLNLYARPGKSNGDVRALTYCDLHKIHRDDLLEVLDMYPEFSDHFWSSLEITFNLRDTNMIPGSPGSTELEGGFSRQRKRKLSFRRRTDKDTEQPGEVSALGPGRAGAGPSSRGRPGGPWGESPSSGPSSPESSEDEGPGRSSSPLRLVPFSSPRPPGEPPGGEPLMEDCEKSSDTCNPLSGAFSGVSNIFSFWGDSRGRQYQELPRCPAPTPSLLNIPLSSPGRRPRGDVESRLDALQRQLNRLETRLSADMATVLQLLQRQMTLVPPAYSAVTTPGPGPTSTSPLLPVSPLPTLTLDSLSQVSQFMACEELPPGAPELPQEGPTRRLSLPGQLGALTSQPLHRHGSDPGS
Chain of Sodium-dependent noradrenaline transporter (Homo sapiens) (P23975 whole entry): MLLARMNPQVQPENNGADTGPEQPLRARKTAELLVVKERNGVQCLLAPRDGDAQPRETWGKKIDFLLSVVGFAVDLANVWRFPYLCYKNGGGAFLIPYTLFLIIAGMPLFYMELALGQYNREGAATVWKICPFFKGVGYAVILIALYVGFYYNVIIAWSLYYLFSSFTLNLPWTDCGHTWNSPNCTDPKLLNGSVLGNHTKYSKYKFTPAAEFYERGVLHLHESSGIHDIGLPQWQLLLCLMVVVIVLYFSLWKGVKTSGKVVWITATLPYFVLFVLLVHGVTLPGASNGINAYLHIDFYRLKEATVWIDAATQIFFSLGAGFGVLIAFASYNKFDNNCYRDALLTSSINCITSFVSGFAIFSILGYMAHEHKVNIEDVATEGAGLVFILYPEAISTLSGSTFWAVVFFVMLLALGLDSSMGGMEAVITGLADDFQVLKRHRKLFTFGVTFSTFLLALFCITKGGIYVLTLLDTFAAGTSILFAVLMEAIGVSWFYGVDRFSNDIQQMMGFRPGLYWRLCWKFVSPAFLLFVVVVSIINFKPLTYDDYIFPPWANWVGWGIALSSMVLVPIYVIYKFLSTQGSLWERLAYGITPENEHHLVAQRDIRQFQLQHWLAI

Compound: C/C=C/C[C@@H](C)[C@@H](O)[C@H]1C(=O)N[C@@H](CC)C(=O)N(C)CC(=O)N(C)[C@@H](CC(C)C)C(=O)N[C@@H](C(C)C)C(=O)N(C)[C@@H](CC(C)C)C(=O)N[C@@H](C)C(=O)N[C@H](C)C(=O)N(C)[C@@H](CC(C)C)C(=O)N(C)[C@@H](CC(C)C)C(=O)N(C)[C@@H](C(C)C)C(=O)N1C [CYCLOSPORINE]
- Activity [1]: 32.6%

Compound: COc1ccc(/C=C/C(=O)Nc2cccc(Cl)c2)cc1O
- inhibition [2]: Active
- inhibition [3]: Active
- inhibition [4]: Active
- inhibition [5]: Active
- inhibition [6]: > 50%

Compound: O=C(/C=C/c1ccc(F)c(O)c1)Nc1cccc2ccccc12
- Activity [7]: Non-toxic
- half-life [8]: 30 min
- Activity [9]: Non-toxic
- Activity [10]: 108.4 µM
- concentration at 4 h [11]: 20 nM
- Activity [12]: 30.9%
- concentration at 5 min [13]: 4800 nM
- Activity [14]: Non-toxic
- Activity [15]: Not Active
- Activity [16]: Non-toxic
- inhibition [17]: Active
- INH [18]: 125 µM
- inhibition [19]: Dose-dependent effect
